Assay results of several laboratories.
Each line is one published result; the experiments were not run side by side.
Target: Mu-type opioid receptor (OPRM1, Homo sapiens, UniProt P35372)

With CN[C@]1(c2ccccc2Cl)CCCCC1=O the Ki was 3000 nM (ligand displacement; radioligand).
With COc1ncccc1-c1cnn2ccc(N3CCN(C(=O)OC(C)C)CC3)nc12 the IC50 was > 30000 nM (cell-free assay).
With CCCO[C@@]12Cc3cc(-c4ccccc4)cnc3[C@@H]3Oc4c(O)ccc5c4[C@@]31CCN(CC1CC1)[C@@H]2C5 the Ki was 499 nM (cell-free assay).
The Ki of Cc1cc(O)cc(C)c1C[C@H](N)C(=O)N1Cc2ccccc2C[C@H]1C(=O)NCC(=O)NCc1ccc([N+](=O)[O-])cc1 is reported as 4.5 nM (ligand displacement; radioligand; cell membranes).
The IC50 of CC(NCCc1ccc(O)cc1)C(O)c1ccc(O)cc1 (stereo not drawn) is reported as 9180 nM (ligand displacement).
With Cc1cc(O)cc(C)c1C[C@H](N)C(=O)N1Cc2ccccc2C[C@H]1C(=O)NCC(=O)NCc1ccc(Cl)cc1 the Ki was 2.9 nM (ligand displacement; radioligand; cell membranes).
The EC50 of c1ccc([C@]2(CCN[C@H]3CCOc4ccccc43)CCOC3(CCCC3)C2)nc1 is reported as 1.6 nM (cAMP; agonist; luciferase).
COc1cc(-c2cnc3c(c2)C[C@@]2(OCCCc4ccccc4)[C@H]4Cc5ccc(O)c6c5[C@@]2(CCN4CC2CC2)[C@H]3O6)ccn1 has a Ki of < 10 nM (cell-free assay).
With Cc1cc(O)cc(C)c1C[C@H](N)C(=O)N1Cc2ccccc2C[C@H]1C(=O)NCC(=O)NCc1ccc(N)cc1 the Ki was 34 nM (ligand displacement; radioligand; cell membranes).
CCCCCCCCC[C@@H]1CC(=O)NCC(=O)N[C@H](Cc2ccc(O)cc2)C(=O)NCC(=O)N[C@@H](Cc2ccccc2)C(=O)O1 has a Ki of 6400 nM (ligand displacement; radioligand).
For CC(=O)Nc1ccccc1-c1cnc2c(c1)C[C@@]1(OCCCc3ccccc3)[C@H]3Cc4ccc(O)c5c4[C@@]1(CCN3CC1CC1)[C@H]2O5, the Ki was 141 nM (cell-free assay).
CC(Cc1ccccc1)NCCC(c1ccccc1)c1ccccc1 (stereo not drawn) gave an IC50 of 1800 nM (ligand displacement; radioligand).
